rRNA inh HTS: inhibits bacterial ribosomal RNA function over humanized ribosomes. GFP signal change (wild-type ribosome), % (concentration not given with the values). E. coli WT GFP vs humanized-ribosome RFP mutants, fluorescence, 24 h; hits give low values; DMSO median 0, no signal -100. 1.6% of 350,000 active. AID 720706;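 active means significant combined selectivity score with lowered wild-type GFP, culture density cut under 30%, mutant RFP and density less affected; inactive means any of these conditions unmet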
miR122 inh: blocks miR-122 activity in Huh7 sensor cells; AID 602342; Huh7 miR-122 Renilla luciferase sensor, 48 h; neutral wells = 0, positive control = 100; activation (reporter increase), % at 12.5 µM; 0.3% of 340,000 active;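 active means mean replicate activation score at least 90 and every replicate individually at or above 90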;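 further: higher luciferase means less miR-122 activity so hits act as miR-122 inhibitors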
Cneo AK release: causes C. neoformans cell lysis; adenylate kinase release luminescence, 4 h; normalised: neutral wells 0, clomiphene wells 100; lysis activity, % at 15 µM; 0.2% of 360,000 active; AID 651654;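 active means mean lysis activity across replicates of at least 80%, whatever share of replicates individually reach that level; inactive means mean lysis activity below 80%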
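Assay system: C. neoformans cells. Amount: yeast cell density of 5 × 10^6 cells/mL. Technique: AK luminescence. Buffer or medium: YPD. Times: static 4 h at 37 °C with compound, 1 h detection. Dosing: single-point compound dose. Read-out: lysis from increased AK signal.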
GSIS activator: GLuc luminescence reporter in INS-1E cells, primary screen for activators of glucose-dependent secretion of insulin; INS-1E GLuc reporter insulin secretion, 2-3 h; activation, % at 16.6 µM; 0.61% of 370,000 active; AID 743287;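 active means lowest replicate activation of at least 40%, so every replicate reaches that level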;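 further: 0% = median of neutral control wells and 100% = median of IBMX positive control wells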
HIV Env fusion: inhibitors of HIV Env-mediated cell fusion | HeLa-JRFL Env/CEM21 cell fusion, luciferase | AID 651610 | inhibition, % at 12.3 µM | 1.1% of 360,000 active;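 active means mean replicate inhibition score of at least 50 and every replicate individually at or above 50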;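 further: 0% = plate neutral controls and 100% = maraviroc near 300 nM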
F508del corr: correctors of CFTR F508del function in bronchial epithelial cells; CFBE cells, YFP halide quenching; stimulated with forskolin plus potentiator P3; % fluorescence drop versus neutral controls; AID 720511; 0.36% of 350,000 active; activity (quench increase), % at 7.58 µM;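 active means mean added fluorescence quench of at least 8% versus neutral control, with both replicates also reaching 8%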;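 further: cells transiently co-express mutant CFTR-F508del with the halide-sensitive YFP; corrector assay measuring rescue of mutant channel to the surface after 24 h compound exposure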
* = called active by the depositor; . = not tested or not shown; [ ] = another dose, or the depositor's remark. Most compounds without a hit are left out; they make up all but 3.1% or so of the library.

SMILES	rRNA inh HTS	miR122 inh	Cneo AK release	GSIS activator	HIV Env fusion	F508del corr
COc1ccc2c3c([nH]c2c1)[C@H](CO)N(C(=O)NC(C)C)CC31CCN(C(=O)c2ccccn2)CC1	-1	.	.	3	.	-2
CCNC(=O)C[C@@H]1CC[C@@H]2[C@H](COC[C@@H](O)CN2C(=O)c2cc(Cl)cc(Cl)c2)O1	-1	-1[16.7 µM]	-1	5	.	0
Cc1nn(-c2ccccc2)c(C)c1-c1cc(C(=O)N/N=C/c2ccc(O)cc2)[nH]n1	-24*	.	.	-18	-16	2
Cc1nn(-c2ccccc2)c2nc(N)c(C#N)c(-c3ccc(O)c(O)c3)c12	-57	11	0	-21	2	2
CC(C)c1cn(CC[C@@H]2CC[C@H](NS(=O)(=O)c3ccc(Cl)cc3)[C@@H](CO)O2)nn1	0	.	1	-7	1[16.7 µM]	-2
C#CCN([C@H](/C=C/C1CC1)[C@@H](O)Cc1ccccc1)[C@@H]1C(=O)N2[C@@H]1SC(C)(C)[C@@H]2C(=O)OC	.	.	4	.	3[16.7 µM]	1
CS(=O)(=O)c1ccc(S(=O)CC(=O)OCc2ccccc2)c([N+](=O)[O-])c1 (centres undefined)	-7	.	.	81*	-175	2
COc1ccccc1C#Cc1ccc2c(c1)O[C@@H](CN(C)Cc1cccnc1)[C@H](C)CN([C@H](C)CO)S2(=O)=O	.	-28[16.7 µM]	46	.	.	8.2*
CC(C)CN(C[C@@H]1[C@@H](c2ccccc2)[C@H](CO)N1C(=O)C1CCC1)C(=O)C1CC1	-1	50[16.7 µM]	-2	-11	.	-2
Cc1ncc(CO)c(/C=N/Nc2ccc(C(F)(F)F)cn2)c1O	-7	-14	-1	3	26	12*
Cn1nccc1C(=O)N/N=C/c1c(O)ccc2ccccc12	-20	6	-1	-8	66*	11*
O=C(CCN1CCCCC1)NCC[C@H]1CC[C@H](NC(=O)Nc2ccc(F)cc2)[C@@H](CO)O1	1	.	1	0	0[16.7 µM]	0
O=C(C[C@H]1CC[C@H](NC(=O)Nc2cc(F)ccc2F)[C@@H](CO)O1)NCc1ccccn1	-1	-6[16.7 µM]	39	12	5[16.7 µM]	1
CCCc1cn(CC[C@H]2CC[C@H](NC(=O)C3CCCC3)[C@@H](CO)O2)nn1	3	1[16.7 µM]	-3	11	5[16.7 µM]	-3
COc1ccc(/C(C)=N/Nc2ccc(C(=O)O)cc2)cc1OC	.	51	1	63*	.	.
COc1cccc(C(=O)Nc2nnc(S(=O)(=O)N3CCCC3)s2)c1	1	4	0	5	-11	-1
CONc1nc(NC(C)(C)C)nc(OCC#N)n1	10	.	.	65*	.	1
CCOC(=O)/C=C1\SCC(=O)N1CC(=O)Nc1ccc(OC)c(OC)c1	.	16	1	13	.	.
O=S(=O)(c1ccc(F)cc1)N1C[C@@H]2[C@H](c3ccccc31)[C@@H](CO)N2Cc1ccccc1Cl	-14	0[16.7 µM]	92*	-3	.	1
CNC(=O)NC(=O)C(C)OC(=O)c1ccc(Cl)c(S(=O)(=O)Nc2ccc(F)cc2)c1 (centres undefined)	-26*	215*	-3	-19	0	3
CC(=O)N[C@@H]1CC[C@H](CCNC(=O)C2CCC2)O[C@H]1CO	0	.	-2	5	0[16.7 µM]	-2
COc1ccc(-c2c(O)c(C#N)c(-c3ccccc3)n(-c3ccc(OC)cc3)c2=O)cc1	.	97*	6	0	-37	.
O=S(=O)(c1ccc(-c2csc(Nc3ccc(Br)cc3)n2)cc1)N1CCCC1	.	.	.	89*	35	.
C[C@H]1CN([C@@H](C)CO)C(=O)c2cc(NC(=O)CCN3CCOCC3)ccc2O[C@@H]1CN(C)Cc1ccc(C(=O)O)cc1	3	3[16.7 µM]	103*	31	.	-3
C[C@@H]1CN([C@H](C)CO)C(=O)c2cccc(NC(=O)c3cnccn3)c2O[C@H]1CN(C)Cc1ccccc1	-2	11[16.7 µM]	-2	-5	64*[16.7 µM]	3
Cc1noc(C)c1S(=O)(=O)Nc1ccc2c(c1)C(=O)N([C@@H](C)CO)C[C@@H](C)[C@@H](CN(C)C(=O)CCC(F)(F)F)OCCCC[C@@H](C)O2	-2	-3[16.7 µM]	43	-8	13[16.7 µM]	0
CC=Cc1ccc2n(c1=O)C[C@H]1[C@H](CO)[C@@H](C(=O)Nc3ccc(-c4ccccc4)cc3)N(C(=O)CC)[C@@H]21 (mixture of isomers)	2	4[16.7 µM]	-3	-6	.	1
